Laboratory results taken from ChEMBL document CHEMBL1141650, “Antitumor polycyclic acridines. 20. Search for DNA quadruplex binding selectivity in a series of 8,13-dimethylquino[4,3,2-kl]acridinium salts: telomere-targeted agents” (J Med Chem, 2008).
pIC50: −log10 of the molar value.

Tests used:
[1] = Stability of F21T DNA quadruplex sequence d[G3(T2AG3)3] assessed as thermal denaturation by FRET analysis
How it was run: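 FRET melting of F21T, d[G3(T2AG3)3] labelled with 5′ fluorescein and 3′ tamra, with compound at 1 µM. Lithium chloride buffer held sodium at 10 mM. Tm was taken where normalized fluorescence equalled 0.5, and ∆Tm as the ligand-induced change.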

[2] = Ratio of binding constant K for G-quadruplex human telomeric sequence d[AG3(TTAGGG3) to binding constant K for salmon testis duplex genomic DNA by fluorescence titration method
How it was run: (§1)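 Fluorescence titration, read as ligand fluorescence quenching on DNA binding. Quadruplex was d[AG3(TTAGGG)3] and duplex ST-DNA. K came from a model fit to the titration data, and the ratio was taken as quadruplex K over duplex K.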

[3] = Growth inhibition of human NCI60 cells after 2 days; type: functional
[4] = species on record: Homo sapiens; assay: Binding affinity to quadruplex human telomeric sequence d[AG3(TTAGGG3) by fluorescence titration method; how it was run: as §1
[5] = tested on: Salmonidae; assay: Binding affinity to salmon testis duplex genomic DNA by fluorescence titration method; how it was run: as §1
[6] = Inhibition of telomerase by TRAP assay
[7] = Selectivity index, ratio of GI50 for human NCI60 cells to IC50 for telomerase by TRAP assay; type: functional
[8] = Binding affinity to duplex DNA d[(CG)8] by surface plasmon resonance method
How it was run: (§2)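 SPR in 10 mM HEPES pH 7.4 with 200 mM KCl, 3 mM EDTA, 0.005% surfactant P20. Quadruplex was human telomeric d[AG3(TTAGGG)3] and duplex the alternating GC eight base pair hairpin d[(CG)8]. Equilibrium binding constants K were determined, and the ratio taken as quadruplex K over duplex K.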

[9] = Ratio of binding constant K for G-quadruplex human telomeric sequence d[AG3(TTAGGG3) to binding constant K for duplex DNA d[(CG)8] by surface plasmon resonance method; how it was run: as §2
[10] = species on record: Homo sapiens; assay: Binding affinity to quadruplex human telomeric sequence d[AG3(TTAGGG3) by surface plasmon resonance method; how it was run: as §2
[11] = Binding affinity to poly[dG-dC]2 by UV titration
How it was run: (§3)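 UV absorbance titration following the bathochromic shift on duplex binding. Data were fitted to one binding mode or to two (strong Ks and weak Kw) modes.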

[12] = Binding affinity to poly[dA].poly[dT] by UV titration; how it was run: as §3
[13] = Binding affinity to poly[dA-dT]2 by UV titration; how it was run: as §3
[14] = species on record: Homo sapiens; assay: Stabilization of G-quadruplex in human cmyc Pu27 DNA sequence assessed as decrease in full length product at less than 1 uM by Taq polymerase arrest assay relative to G-quadruplex arrest; set-up: scale not given: the % may be the effect or the level left
How it was run: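 Taq polymerase arrest: the quadruplex-forming sequence sat in a cassette template, and a radiolabeled primer was extended by the polymerase. Full-length (77-mer) and arrest product bands were quantified and their ratio plotted against drug concentration. IC50 was the concentration giving 50% decrease in full-length product relative to arrest products.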

[15] = tested on: Salmonidae; assay: Binding affinity to salmon testis DNA by UV titration; how it was run: as §3
[16] = Binding affinity to poly[dG].poly[dC] by UV titration; how it was run: as §3
[17] = tested on: Salmonidae; assay: Increase in melting temperature of salmon testis DNA

Row | SMILES | ΔTm [1] [°C] | Ratio [2] | GI50 ([3]; Homo sapiens, NCI60, 48 h) [nM] | K [4] | K [5] | pIC50 [6] | Selectivity index [7] | also measured
1 | CN1c2ccccc2-c2c3c1cccc3c1ccccc1[n+]2C.[I-] | 2.8 | 1.3 | 7580 | 0.91 10^5/M | 0.71 10^5/M | 5.81 | 4.8 | 
2 | CN1c2ccccc2-c2c3c1cccc3c1ccc(N(C)S(=O)(=O)c3ccc(F)cc3)cc1[n+]2C.[I-] |  | 2.3 | 10000 | 1.9 10^5/M | 0.83 10^5/M | 6.14 | 14 | K [8]: 17 10^5/M; Ratio [9]: 2.8; K [10]: 48 10^5/M
3 | Cc1cc2c3c([n+](C)c4ccc(F)cc4c3c1)-c1cc(F)ccc1N2C | 8 | 4.8 |  | 2.7 10^5/M | 0.56 10^5/M | 6.48 |  | K [11]: 6 10^6/M; K [8]: 3.4 10^5/M; Ratio [9]: 32.3; K [12]: 8 10^4/M; K [10]: 110 10^5/M; K [13]: 6 10^5/M; Activity [14]: 50%; K [15]: 2 10^5/M; K [16]: 1 10^6/M; Tm [17]: 10.8 °C
4 | CCN1c2ccccc2-c2c3c1cc(C)cc3c1ccccc1[n+]2CC.[I-] | 0 |  | 1100 |  |  | 5.70 | 0.6 | 
5 | COc1cc2c3c([n+](C)c4ccccc4c3c1)-c1ccc(/C=C/C(=O)N3CCOCC3)cc1N2C (stereo in doubt; 9r) |  |  |  |  |  |  |  | GI50 [3]: 43600 nM
6 | COc1cc2c3c([n+](C)c4ccc(Cl)cc4c3c1)-c1ccccc1N2C.[I-] | 9 | 2.9 | 740 | 6.4 10^5/M | 2.2 10^5/M | 6.55 | 2.6 | 
7 | CCCCCCCCCCCC(=O)Nc1ccc2c3cccc4c3c([n+](C)c2c1)-c1ccccc1N4C |  |  | 540 |  |  |  |  | 
8 | COc1cc2c3c([n+](C)c4ccccc4c3c1)-c1ccc(Cl)cc1N2C |  |  | 750 |  |  |  |  | 
9 | c1cc2c3c(c1)-c1cccc4nc5ccccc5c(c14)N3CC2 |  |  | 60 |  |  |  |  | 
10 | CN1c2ccccc2-c2c3c1cccc3c1ccc(NC(=O)C(F)(F)F)cc1[n+]2C.[I-] |  | 8.6 | 2200 | 6 10^5/M | 0.7 10^5/M | 6.51 | 7 | K [8]: 3.8 10^5/M; Ratio [9]: 34.2; K [10]: 130 10^5/M
11 | CNc1ccc2c3cccc4c3c([n+](C)c2c1)-c1ccccc1N4C |  |  | 460 |  |  |  |  | 
12 | CN1c2ccccc2-c2c3c1cccc3c1ccc(NC(=O)c3ccccc3)cc1[n+]2C |  |  | 6610 |  |  |  |  | 
13 | Nc1ccc2c(c1)Nc1c3ccccc3nc3cccc-2c13 |  |  | 1480 |  |  |  |  | 
14 | CC(=O)OCCCc1cc2c3c([n+](C)c4ccc(CCCOC(C)=O)cc4c3c1)-c1ccccc1N2C | 0.5 | 1.7 |  | 1.6 10^5/M | 0.94 10^5/M |  |  | K [8]: 1.7 10^5/M; Ratio [9]: 1.4; K [10]: 2.4 10^5/M
15 | CN(C)c1ccc2c3cccc4c3c([n+](C)c2c1)-c1ccccc1N4C | 3.8 |  | 280 |  |  |  |  | 
16 | COC(=O)CCCCC(=O)Nc1ccc2c3cccc4c3c([n+](C)c2c1)-c1ccccc1N4C.[I-] |  | 14.7 | 6020 | 10 10^5/M | 0.68 10^5/M | 6.68 | 27 | 
17 | CN1c2ccccc2-c2cccc3nc4ccccc4c1c23 |  |  | 320 |  |  |  |  | 

Row | SMILES | ΔTm [1] [°C] | Ratio [2] | GI50 ([3]; Homo sapiens, NCI60, 48 h) [nM] | K [4] | K [5] | pIC50 [6] | Selectivity index [7] | also measured
18 | COS(=O)(=O)[O-].Cc1ccc2c(c1)-c1c3c(cc(C)cc3c3cc(C)ccc3[n+]1C)N2C | 7 |  |  |  | 2.4 10^5/M | 6.60 | 1.6 | K [11]: 1.2 10^6/M; K [8]: 5.4 10^5/M; Ratio [9]: 13.7; K [12]: 4 10^6/M; K [10]: 74 10^5/M; K [13]: 4 10^5/M; Activity [14]: 50%; K [15]: 8 10^6/M; K [16]: 1 10^6/M
19 | CN1c2ccccc2-c2c3c1cccc3c1ccc(NC(=O)C(C)(C)C)cc1[n+]2C.[I-] |  | 9.2 | 3300 | 11 10^5/M | 1.2 10^5/M | 6.64 | 14 | 
20 | c1ccc2c(c1)Nc1cccc3cc4[n+](c-2c13)CCC4 |  |  | 90 |  |  |  |  | 
21 | CN1c2ccccc2-c2c3c1cc(/C=C/C(=O)N1CCOCC1)cc3c1cc(Cl)ccc1[n+]2C |  |  | 12300 |  |  |  |  | 
22 | Cc1cc2c3c([n+](C)c4ccc(Cl)cc4c3c1)-c1cc(Cl)ccc1N2C |  |  | 4710 |  |  |  |  | 
23 | COS(=O)(=O)[O-].Cc1cc2c3c([n+](C)c4ccccc4c3c1)-c1ccccc1N2C | 2 |  | 1290 |  |  | 6.13 | 1.7 | 
24 | COC(=O)/C=C/c1ccc2c(c1)N(C)c1cc(OC)cc3c1c-2[n+](C)c1ccccc31 |  |  | 4570 |  |  |  |  | 
25 | COc1cc2c3c([n+](C)c4ccccc4c3c1)-c1ccc(/C=C/C(=O)N3CCOCC3)cc1N2C (stereo in doubt; 9t) |  |  |  |  |  |  |  | GI50 [3]: > 100000 nM
26 | COc1cc(NS(C)(=O)=O)ccc1Nc1c2ccccc2nc2ccccc12 | 0 |  |  |  |  |  |  | 
27 | CN1c2ccccc2-c2c3c1cccc3c1cc(Cl)ccc1[n+]2C.[I-] | 5 | 6 | 3160 | 6.7 10^5/M | 1.1 10^5/M | 6.59 | 12 | 
28 | CC(=O)Nc1ccc2c(c1)c1cccc3c1c([n+]2C)-c1ccccc1N3C.[I-] |  | 5.8 | 81300 | 3.1 10^5/M | 0.53 10^5/M | 6.39 | 195 | K [8]: 4.4 10^5/M; Ratio [9]: 57; K [10]: 250 10^5/M
29 | CCCCC(=O)Nc1ccc2c3cccc4c3c([n+](C)c2c1)-c1ccccc1N4C |  |  | 1000 |  |  |  |  | 
30 | CC(=O)Nc1ccc2c3cccc4c3c([n+](C)c2c1)-c1ccccc1N4C.[I-] | 10 | 5.9 |  | 3.7 10^5/M | 0.63 10^5/M | 6.42 | 32 | K [8]: 3.8 10^5/M; Ratio [9]: 63; K [10]: 240 10^5/M; Activity [14]: 50%
31 | CN1c2ccccc2-c2c3c1cccc3c1ccc(N)cc1[n+]2C.[I-] |  |  | 3550 |  |  | 5.73 | 1.9 | 
32 | CCOC(=O)Nc1ccc2c3cccc4c3c([n+](C)c2c1)-c1ccccc1N4C |  |  | 660 |  |  |  |  | 
33 | CN1c2ccccc2-c2c3c1cccc3c1cc(/C=C/C(=O)N3CCOCC3)ccc1[n+]2C | 4.5 | 10.3 | 67600 | 3.2 10^5/M | 0.31 10^5/M | 6.43 |  | K [8]: 25 10^5/M; Ratio [9]: 2.8; K [10]: 71 10^5/M; Activity [14]: 50%
